Assay results as given in ChEMBL document CHEMBL2429759, “Anti-tumor activity evaluation of novel chrysin-organogermanium(IV) complex in MCF-7 cells” (Bioorg Med Chem Lett, 2013).
Active and inactive are the calls of the source. The calls are words filed in the database; no cut-off is given here.

How the values were obtained:
MCF7 [1] = test: Induction of apoptosis in human MCF7 cells assessed as disruption of mitochondrial membrane potential measured as mean fluorescence intensity at 20 ug/ml by rhodamine 123 staining-based flow cytometry (reference value: 3094 no unit); format: functional, cell-based
MCF7 [2] = test: Induction of apoptosis in human MCF7 cells assessed as disruption of mitochondrial membrane potential measured as mean fluorescence intensity at 10 ug/ml by rhodamine 123 staining-based flow cytometry (reference value: 3094 no unit); format: functional, cell-based
MCF7 [3] = test: Disruption of cell morphology in human MCF7 cells assessed as decrease in tip-cell adhesion force at 10 ug/ml by atomic force microscopy relative to control; format: functional, cell-based
Summary of the method: (§1)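 AFM high-resolution topography and force measurements on control MCF-7 cells and cells treated with 10 μg/mL complex, assessing surface ultrastructure, rigidity and tip-cell adhesion force.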

MCF7 [4] = test: Induction of apoptosis in human MCF7 cells assessed as gatheration of condensed chromatin at periphery of nuclear membrane at 10 ug/ml by DAPI staining-based immunofluorescence analysis relative to control; format: functional, cell-based
Summary of the method: (§2)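 Nuclear morphology of control and 10 μg/mL-treated MCF-7 cells visualised by DAPI staining under fluorescence microscopy.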

MCF7 [5] = test: Induction of apoptosis in human MCF7 cells assessed as segmentation of nuclei at 10 ug/ml by DAPI staining-based immunofluorescence analysis relative to control; format: functional, cell-based; summary of the method: as §2
MCF7 [6] = test: Disruption of cell integrity in human MCF7 cells at 10 ug/ml by immunofluorescence analysis; format: functional, cell-based
Summary of the method: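 MCF-7 cells treated with complex at various concentrations; α-tubulin stained with Tubulin-Tracker red and fibre network imaged by immunofluorescence microscopy.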

MCF7 [7] = test: Disruption of microfilament organization in human MCF7 cells at 10 ug/ml by immunofluorescence analysis; format: functional, cell-based
MCF7 [8] = test: Induction of apoptosis in human MCF7 cells assessed as caspase 9 activation at 20 ug/ml by fluorometric analysis (reference value: 100%); format: functional, cell-based
Summary of the method: (§3)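 Caspase-3, -8 and -9 activities read fluorometrically in whole-cell extracts of treated MCF-7; mean ± standard deviation of three independent experiments.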

MCF7 [9] = test: Induction of apoptosis in human MCF7 cells assessed as caspase 8 activation at 20 ug/ml by fluorometric analysis (reference value: 100%); format: functional, cell-based; summary of the method: as §3
MCF7 [10] = test: Induction of apoptosis in human MCF7 cells assessed as disruption of mitochondrial membrane potential measured as mean fluorescence intensity at 5 ug/ml by rhodamine 123 staining-based flow cytometry (reference value: 3094 no unit); format: functional, cell-based
MCF7 [11] = test: Induction of apoptosis in human MCF7 cells assessed as caspase 3 activation at 20 ug/ml by fluorometric analysis (reference value: 100%); format: functional, cell-based; summary of the method: as §3
MCF7 [12] = test: Induction of apoptosis in human MCF7 cells assessed as intracellular ROS production measured as mean fluorescence intensity at 2.5 ug/ml using DCFH-DA staining-based flow cytometry (reference value: 101.50 no unit); format: functional, cell-based
MCF7 [13] = test: Antimigratory activity against human MCF7 cells at 2.5 to 20 ug/ml after 24 hrs by wound-healing assay; format: functional, cell-based
Summary of the method: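 Scratch wound-healing: monolayers wounded with a p200 pipette tip, kept with or without complex; images taken at 0 and 24 h; reference lines drawn equidistant.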

MCF7 [14] = test: Induction of apoptosis in human MCF7 cells assessed as intracellular ROS production measured as mean fluorescence intensity at 5 ug/ml using DCFH-DA staining-based flow cytometry (reference value: 101.50 no unit); format: functional, cell-based
MCF7 [15] = test: Induction of apoptosis in human MCF7 cells assessed as intracellular ROS production measured as mean fluorescence intensity at 10 ug/ml using DCFH-DA staining-based flow cytometry (reference value: 101.50 no unit); format: functional, cell-based
MCF7 [16] = test: Cell cycle arrest in human MCF7 cells assessed as accumulation at G2/M phase at 20 ug/ml after 24 hrs by propidium iodide staining-based flow cytometry (reference value: 7.43 +/- 0.98%); format: functional
MCF7 [17] = test: Cell cycle arrest in human MCF7 cells assessed as accumulation at G2/M phase at 10 ug/ml after 24 hrs by propidium iodide staining-based flow cytometry (reference value: 7.43 +/- 0.98%); format: functional
MCF7 [18] = test: Cell cycle arrest in human MCF7 cells assessed as accumulation at G2/M phase at 5 ug/ml after 24 hrs by propidium iodide staining-based flow cytometry (reference value: 7.43 +/- 0.98%); format: functional
MCF7 [19] = test: Cell cycle arrest in human MCF7 cells assessed as accumulation at G2/M phase at 2.5 ug/ml after 24 hrs by propidium iodide staining-based flow cytometry (reference value: 7.43 +/- 0.98%); format: functional
MCF7 [20] = test: Induction of apoptosis in human MCF7 cells assessed as necrotic cells at 20 ug/ml after 24 hrs by annexin-V FITC/propidium iodide staining-based flow cytometry (reference value: 0.3%); format: functional, cell-based
Summary of the method: (§4)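 Apoptosis in MCF-7 after 24 h exposure to 5, 10 or 20 μg/mL complex; annexin-V-FITC/PI staining with flow cytometry. Quadrants: Q3 live, Q4 apoptotic, Q2 necrotic or late apoptotic.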

MCF7 [21] = test: Induction of apoptosis in human MCF7 cells assessed as late apoptotic cells at 20 ug/ml after 24 hrs by annexin-V FITC/propidium iodide staining-based flow cytometry (reference value: 1.0%); format: functional, cell-based; summary of the method: as §4
MCF7 [22] = test: Induction of apoptosis in human MCF7 cells assessed as early apoptotic cells at 20 ug/ml after 24 hrs by annexin-V FITC/propidium iodide staining-based flow cytometry (reference value: 0.5%); format: functional, cell-based; summary of the method: as §4
MCF7 [23] = test: Induction of apoptosis in human MCF7 cells assessed as viable cells at 20 ug/ml after 24 hrs by annexin-V FITC/propidium iodide staining-based flow cytometry (reference value: 98.1%); format: functional, cell-based; summary of the method: as §4
MCF7 [24] = test: Induction of apoptosis in human MCF7 cells assessed as necrotic cells at 10 ug/ml after 24 hrs by annexin-V FITC/propidium iodide staining-based flow cytometry (reference value: 0.3%); format: functional, cell-based; summary of the method: as §4
MCF7 [25] = test: Induction of apoptosis in human MCF7 cells assessed as late apoptotic cells at 10 ug/ml after 24 hrs by annexin-V FITC/propidium iodide staining-based flow cytometry (reference value: 1.0%); format: functional, cell-based; summary of the method: as §4
MCF7 [26] = test: Induction of apoptosis in human MCF7 cells assessed as early apoptotic cells at 10 ug/ml after 24 hrs by annexin-V FITC/propidium iodide staining-based flow cytometry (reference value: 0.5%); format: functional, cell-based; summary of the method: as §4
MCF7 [27] = test: Induction of apoptosis in human MCF7 cells assessed as viable cells at 10 ug/ml after 24 hrs by annexin-V FITC/propidium iodide staining-based flow cytometry (reference value: 98.1%); format: functional, cell-based; summary of the method: as §4
MCF7 [28] = test: Induction of apoptosis in human MCF7 cells assessed as necrotic cells at 5 ug/ml after 24 hrs by annexin-V FITC/propidium iodide staining-based flow cytometry (reference value: 0.3%); format: functional, cell-based; summary of the method: as §4
MCF7 [29] = test: Induction of apoptosis in human MCF7 cells assessed as late apoptotic cells at 5 ug/ml after 24 hrs by annexin-V FITC/propidium iodide staining-based flow cytometry (reference value: 1.0%); format: functional, cell-based; summary of the method: as §4
MCF7 [30] = test: Induction of apoptosis in human MCF7 cells assessed as early apoptotic cells at 5 ug/ml after 24 hrs by annexin-V FITC/propidium iodide staining-based flow cytometry (reference value: 0.5%); format: functional, cell-based; summary of the method: as §4
MCF7 [31] = test: Induction of apoptosis in human MCF7 cells assessed as viable cells at 5 ug/ml after 24 hrs by annexin-V FITC/propidium iodide staining-based flow cytometry (reference value: 98.1%); format: functional, cell-based; summary of the method: as §4
MCF7 [32] = test: Growth inhibition of human MCF7 cells at 20 ug/ml by MTT assay; format: functional
MCF7 [33] = test: Growth inhibition of human MCF7 cells at 30 ug/ml by MTT assay; format: functional
MCF7 [34] = test: Growth inhibition of human MCF7 cells at 10 ug/ml by MTT assay; format: functional
COLO 205 [35] = test: Growth inhibition of human COLO205 cells at 30 ug/ml by MTT assay; format: functional
MCF7 [36] = test: Growth inhibition of human MCF7 cells at 5 ug/ml by MTT assay; format: functional
COLO 205 [37] = test: Growth inhibition of human COLO205 cells at 10 ug/ml by MTT assay; format: functional
COLO 205 [38] = test: Growth inhibition of human COLO205 cells at 20 ug/ml by MTT assay; format: functional
COLO 205 [39] = test: Growth inhibition of human COLO205 cells at 5 ug/ml by MTT assay; format: functional
HepG2 [40] = test: Growth inhibition of human HepG2 cells at 20 ug/ml by MTT assay; format: functional
HepG2 [41] = test: Growth inhibition of human HepG2 cells at 30 ug/ml by MTT assay; format: functional
HepG2 [42] = test: Growth inhibition of human HepG2 cells at 5 ug/ml by MTT assay; format: functional
HepG2 [43] = test: Growth inhibition of human HepG2 cells at 10 ug/ml by MTT assay; format: functional
MCF7 [44] = test: Growth inhibition of human MCF7 cells by MTT assay; format: functional, cell-based
COLO 205 [45] = test: Growth inhibition of human COLO205 cells by MTT assay; format: functional, cell-based
HepG2 [46] = test: Growth inhibition of human HepG2 cells by MTT assay; format: functional, cell-based
MCF7 [47] = test: Disruption of cell morphology in human MCF7 cells assessed as deformed shrunk cell tails at 10 ug/ml by atomic force microscopy relative to control; format: functional, cell-based; summary of the method: as §1

Question: “5-hydroxy-2-phenyl-7-(triphenylgermyloxy)-4H-chromen-4-one ethanol” was tested. Which Flu intensity (MCF7 [1]) did it give?
Answer: 1480

Question: And the Flu intensity (MCF7 [2])?
Answer: 1370

Question: What about the Activity (MCF7 [3]) of the same substance?
Answer: Active

Question: What about the Activity (MCF7 [4]) of the same substance?
Answer: Active

Question: And the Activity (MCF7 [5])?
Answer: Active

Question: What about the Activity (MCF7 [6]) of the same substance?
Answer: Active

Question: And the Activity (MCF7 [7])?
Answer: Active

Question: And the Activity (MCF7 [8])?
Answer: 286%

Question: And the Activity (MCF7 [9])?
Answer: 181%

Question: And the Flu intensity (MCF7 [10])?
Answer: 1980

Question: And the Activity (MCF7 [11])?
Answer: 214%

Question: And the Flu intensity (MCF7 [12])?
Answer: 87.1

Question: What about the Activity (MCF7 [13]) of the same substance?
Answer: Active

Question: What about the Flu intensity (MCF7 [14]) of the same substance?
Answer: 107

Question: And the Flu intensity (MCF7 [15])?
Answer: 126

Question: What about the Activity (MCF7 [16]) of the same substance?
Answer: 30.9%

Question: And the Activity (MCF7 [17])?
Answer: 24.5%

Question: And the Activity (MCF7 [18])?
Answer: 15.8%

Question: And the Activity (MCF7 [19])?
Answer: 8.73%

Question: What about the Activity (MCF7 [20]) of the same substance?
Answer: 0.6%

Question: What about the Activity (MCF7 [21]) of the same substance?
Answer: 5.4%

Question: What about the Activity (MCF7 [22]) of the same substance?
Answer: 19.5%

Question: What about the Activity (MCF7 [23]) of the same substance?
Answer: 74.5%

Question: What about the Activity (MCF7 [24]) of the same substance?
Answer: 0.7%

Question: And the Activity (MCF7 [25])?
Answer: 6.2%

Question: And the Activity (MCF7 [26])?
Answer: 5.1%

Question: What about the Activity (MCF7 [27]) of the same substance?
Answer: 88.1%

Question: What about the Activity (MCF7 [28]) of the same substance?
Answer: 0.5%

Question: What about the Activity (MCF7 [29]) of the same substance?
Answer: 3.2%

Question: And the Activity (MCF7 [30])?
Answer: 1.5%

Question: And the Activity (MCF7 [31])?
Answer: 94.9%

Question: What about the growth inhibition (GI) (MCF7 [32]) of the same substance?
Answer: 31.3%

Question: And the growth inhibition (GI) (MCF7 [33])?
Answer: 42.1%

Question: And the growth inhibition (GI) (MCF7 [34])?
Answer: 19.2%

Question: And the growth inhibition (GI) (COLO 205 [35])?
Answer: 31.6%

Question: What about the growth inhibition (GI) (MCF7 [36]) of the same substance?
Answer: 7.01%

Question: What about the growth inhibition (GI) (COLO 205 [37]) of the same substance?
Answer: 12.1%

Question: What about the growth inhibition (GI) (COLO 205 [38]) of the same substance?
Answer: 20.3%

Question: And the growth inhibition (GI) (COLO 205 [39])?
Answer: 5.85%

Question: And the growth inhibition (GI) (HepG2 [40])?
Answer: 31.1%

Question: And the growth inhibition (GI) (HepG2 [41])?
Answer: 36.7%

Question: What about the growth inhibition (GI) (HepG2 [42]) of the same substance?
Answer: 7.95%

Question: What about the growth inhibition (GI) (HepG2 [43]) of the same substance?
Answer: 20.3%

Question: And the “growth inhibition (GI)” value (MCF7 [44])?
Answer: Dose-dependent effect

Question: And the “growth inhibition (GI)” value (COLO 205 [45])?
Answer: Dose-dependent effect

Question: What about the “growth inhibition (GI)” value (HepG2 [46]) of the same substance?
Answer: Dose-dependent effect

Question: What about the Activity (MCF7 [47]) of the same substance?
Answer: Active
